From ChEMBL document CHEMBL3860041, “Synthesis, biological evaluation and molecular modeling study of some new methoxylated 2-benzylthio-quinazoline-4(3H)-ones as nonclassical antifolates” (Bioorg Med Chem Lett, 2016)

How the values were obtained:
Assay type in all cases: functional
[1] = Growth inhibition of human K562 cells at 10 uM after 48 hrs by SRB assay relative to control; conditions: K562, 48 h, read-out: GI
Procedure, shortened: (§1)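 NCI 60-cell-line panel, nine tumor subpanels; compounds tested at a single dose of 10 μM in the primary screen.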

[2] = Growth inhibition of human MOLT4 cells at 10 uM after 48 hrs by SRB assay relative to control; conditions: MOLT-4, 48 h, read-out: GI; procedure, shortened: as §1
[3] = Growth inhibition of human RPMI8226 cells at 10 uM after 48 hrs by SRB assay relative to control; conditions: RPMI-8226, 48 h, read-out: GI; procedure, shortened: as §1
[4] = Growth inhibition of human A549 cells at 10 uM after 48 hrs by SRB assay relative to control; conditions: A549, 48 h, read-out: GI; procedure, shortened: as §1
[5] = Growth inhibition of human NCI-322M cells at 10 uM after 48 hrs by SRB assay relative to control; conditions: read-out: GI; procedure, shortened: as §1
[6] = Growth inhibition of human NCI-H460 cells at 10 uM after 48 hrs by SRB assay relative to control; conditions: NCI-H460, 48 h, read-out: GI; procedure, shortened: as §1
[7] = Growth inhibition of human HCC2998 cells at 10 uM after 48 hrs by SRB assay relative to control; conditions: HCC 2998, 48 h, read-out: GI; procedure, shortened: as §1
[8] = Growth inhibition of human HCT116 cells at 10 uM after 48 hrs by SRB assay relative to control; conditions: HCT-116, 48 h, read-out: GI; procedure, shortened: as §1
[9] = Growth inhibition of human HCT15 cells at 10 uM after 48 hrs by SRB assay relative to control; conditions: HCT-15, 48 h, read-out: GI; procedure, shortened: as §1
[10] = Growth inhibition of human HT-29 cells at 10 uM after 48 hrs by SRB assay relative to control; conditions: HT-29, 48 h, read-out: GI; procedure, shortened: as §1
[11] = Growth inhibition of human U251 cells at 10 uM after 48 hrs by SRB assay relative to control; conditions: U-251, 48 h, read-out: GI
Procedure, shortened: (§2)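 Primary screen across the full NCI 60 human tumour cell line panel, which covers nine tumour subpanels. A single dose of 10 μM was applied to each line, and growth was recorded for each cell line.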

[12] = Growth inhibition of human LOXIMVI cells at 10 uM after 48 hrs by SRB assay relative to control; conditions: LOX IMVI, read-out: GI; procedure, shortened: as §1
[13] = Growth inhibition of human MALME-3M cells at 10 uM after 48 hrs by SRB assay relative to control; conditions: read-out: GI; procedure, shortened: as §1
[14] = Growth inhibition of human SK-MEL-2 cells at 10 uM after 48 hrs by SRB assay relative to control; conditions: SK-MEL-2, 48 h, read-out: GI; procedure, shortened: as §2
[15] = Growth inhibition of human SK-MEL-28 cells at 10 uM after 48 hrs by SRB assay relative to control; conditions: SK-MEL-28, 48 h, read-out: GI; procedure, shortened: as §2
[16] = Growth inhibition of human SK-MEL-5 cells at 10 uM after 48 hrs by SRB assay relative to control; conditions: SK-MEL-5, 48 h, read-out: GI; procedure, shortened: as §2
[17] = Growth inhibition of human UACC62 cells at 10 uM after 48 hrs by SRB assay relative to control; conditions: UACC-62, 48 h, read-out: GI; procedure, shortened: as §2
[18] = Growth inhibition of human IGROV1 cells at 10 uM after 48 hrs by SRB assay relative to control; conditions: IGROV-1, 48 h, read-out: GI; procedure, shortened: as §1
[19] = Growth inhibition of human OVCAR4 cells at 10 uM after 48 hrs by SRB assay relative to control; conditions: OVCAR-4, 48 h, read-out: GI; procedure, shortened: as §1
[20] = Growth inhibition of human OVCAR5 cells at 10 uM after 48 hrs by SRB assay relative to control; conditions: OVCAR-5, 48 h, read-out: GI; procedure, shortened: as §1
[21] = Growth inhibition of human OVCAR8 cells at 10 uM after 48 hrs by SRB assay relative to control; conditions: OVCAR-8, 48 h, read-out: GI; procedure, shortened: as §1
[22] = Growth inhibition of human 786-0 cells at 10 uM after 48 hrs by SRB assay relative to control; conditions: 786-0, 48 h, read-out: GI; procedure, shortened: as §1
[23] = Growth inhibition of human ACHN cells at 10 uM after 48 hrs by SRB assay relative to control; conditions: read-out: GI; procedure, shortened: as §1
[24] = Growth inhibition of human SN12C cells at 10 uM after 48 hrs by SRB assay relative to control; conditions: read-out: GI; procedure, shortened: as §2
[25] = Growth inhibition of human UO31 cells at 10 uM after 48 hrs by SRB assay relative to control; conditions: UO-31, 48 h, read-out: GI; procedure, shortened: as §2
[26] = Growth inhibition of human Hs 578T cells at 10 uM after 48 hrs by SRB assay relative to control; conditions: read-out: GI; procedure, shortened: as §1
[27] = Growth inhibition of human T47D cells at 10 uM after 48 hrs by SRB assay relative to control; conditions: read-out: GI; procedure, shortened: as §2
Cancer cell lines [28] = experiment: Potency index, ratio of 5-fluorouracil GI50 to compound GI50 for human prostate cancer cells
Procedure, shortened: (§3)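 GI50 for each cell line came from NCI panel testing over a 5-log dose range, with 5-fluorouracil tested alongside as the reference drug. The index relates the 5-fluorouracil GI50 to the compound GI50 within each tumour subpanel.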

Cancer cell lines [29] = experiment: Potency index, ratio of 5-fluorouracil GI50 to compound GI50 for human colon cancer cells; procedure, shortened: as §3
Cancer cell lines [30] = experiment: Potency index, ratio of 5-fluorouracil GI50 to compound GI50 for human non-small cell lung cancer cells; procedure, shortened: as §3
[31] = Growth inhibition of human non-small cell lung cancer cells after 48 hrs by SRB assay; conditions: Cancer cell lines
Procedure, shortened: (§4)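 Follow-up NCI panel testing over a 5-log dose range for each cell line. GI50, TGI and LC50 were monitored, with 5-fluorouracil run as the positive control. Values are grouped by tumour subpanel.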

[32] = Growth inhibition of human colon cancer cells after 48 hrs by SRB assay; conditions: Cancer cell lines; procedure, shortened: as §4
[33] = Growth inhibition of human melanoma cells after 48 hrs by SRB assay; conditions: Melanoma cell; procedure, shortened: as §4
[34] = Growth inhibition of human prostate cancer cells after 48 hrs by SRB assay; conditions: Cancer cell lines; procedure, shortened: as §4
[35] = Growth inhibition of human breast cancer cells after 48 hrs by SRB assay; conditions: Cancer cell lines; procedure, shortened: as §4
[36] = Growth inhibition of human SF539 cells at 10 uM after 48 hrs by SRB assay relative to control; conditions: SF-539, 48 h, read-out: GI; procedure, shortened: as §1

COc1cc(CSc2nc3ccc(C)cc3c(=O)n2Cc2ccccc2)cc(OC)c1OC showed an inhibition of growth at 10 µM [1] of 86.2%, an inhibition of growth at 10 µM [2] of 69.2% and an inhibition of growth at 10 µM [3] of 46%. For the same compound, the inhibition of growth at 10 µM [4] was 60%, the inhibition of growth at 10 µM [5] was 53.8% and the inhibition of growth at 10 µM [6] was 82.3%. It also gave an inhibition of growth at 10 µM [7] of 57%, an inhibition of growth at 10 µM [8] of 74.9% and an inhibition of growth at 10 µM [9] of 70.8%. For the same compound, the inhibition of growth at 10 µM [10] was 89.5%, the inhibition of growth at 10 µM [11] was 67% and the inhibition of growth at 10 µM [12] was 60.2%. The inhibition of growth at 10 µM [13] was 70%, the inhibition of growth at 10 µM [14] was 99.1% and the inhibition of growth at 10 µM [15] was 48%. For the same compound, the inhibition of growth at 10 µM [16] was 82.2%, the inhibition of growth at 10 µM [17] was 78.6% and the inhibition of growth at 10 µM [18] was 75.7%. The inhibition of growth at 10 µM [19] was 46.9%, the inhibition of growth at 10 µM [20] was 54.7% and the inhibition of growth at 10 µM [21] was 64.9%. The inhibition of growth at 10 µM [22] was 53.2%, the inhibition of growth at 10 µM [23] was 53.3% and the inhibition of growth at 10 µM [24] was 60%. It also gave an inhibition of growth at 10 µM [25] of 68%, an inhibition of growth at 10 µM [26] of 79.3% and an inhibition of growth at 10 µM [27] of 65.9%. It also gave a RatioGI50 (Cancer cell lines [28]) of 10, a RatioGI50 (Cancer cell lines [29]) of 10 and a RatioGI50 (Cancer cell lines [30]) of 10. For the same compound, the GI50 [31] was 4 µM, the LC50 (concentration killing 50% of cells) [31] was 98.2 µM and the TGI [31] was 65.9 µM. It also gave a GI50 [32] of 1.6 µM, an LC50 [32] of 87.1 µM and a TGI [32] of 76.1 µM. It also gave a GI50 [33] of 3.2 µM, an LC50 [33] of over 100 µM and a TGI [33] of 58.4 µM. It also gave a GI50 [34] of 2.9 µM, an LC50 (concentration killing 50% of cells) [34] of over 100 µM and a TGI [34] of 60.2 µM. It also gave a GI50 [35] of 2.8 µM, an LC50 [35] of over 100 µM and a TGI [35] of 47.5 µM.

COc1cc(CSc2nc3ccc(C)cc3c(=O)n2-c2ccccc2)cc(OC)c1OC gave an inhibition of growth at 10 µM [1] of 89.6%, an inhibition of growth at 10 µM [2] of 78.2% and an inhibition of growth at 10 µM [3] of 45.1%. The inhibition of growth at 10 µM [4] was 60.7%, the inhibition of growth at 10 µM [5] was 52.6% and the inhibition of growth at 10 µM [6] was 79.8%. For the same compound, the inhibition of growth at 10 µM [7] was 50.3%, the inhibition of growth at 10 µM [8] was 73.4% and the inhibition of growth at 10 µM [9] was 69.9%. It also gave an inhibition of growth at 10 µM [10] of 85.7%, an inhibition of growth at 10 µM [36] of 96.5% and an inhibition of growth at 10 µM [11] of 61.5%. The inhibition of growth at 10 µM [12] was 64%, the inhibition of growth at 10 µM [13] was 57.6% and the inhibition of growth at 10 µM [14] was 85.3%. It also gave an inhibition of growth at 10 µM [15] of 47.9%, an inhibition of growth at 10 µM [16] of 80% and an inhibition of growth at 10 µM [17] of 79.2%. The inhibition of growth at 10 µM [18] was 66.8%, the inhibition of growth at 10 µM [19] was 42.8% and the inhibition of growth at 10 µM [20] was 53.6%. The inhibition of growth at 10 µM [21] was 47.2%, the inhibition of growth at 10 µM [22] was 62.4% and the inhibition of growth at 10 µM [23] was 55.3%. It also gave an inhibition of growth at 10 µM [24] of 63%, an inhibition of growth at 10 µM [25] of 75.9% and an inhibition of growth at 10 µM [26] of 71.8%. The inhibition of growth at 10 µM [27] was 71.8%, the RatioGI50 (Cancer cell lines [28]) was 10 and the RatioGI50 (Cancer cell lines [29]) was 10. For the same compound, the RatioGI50 (Cancer cell lines [30]) was 10, the GI50 [31] was 3 µM and the LC50 (concentration killing 50% of cells) [31] was over 100 µM. For the same compound, the TGI [31] was 87 µM, the GI50 [32] was 1.3 µM and the LC50 [32] was over 100 µM. For the same compound, the TGI [32] was 86.3 µM, the GI50 [33] was 3.9 µM and the LC50 [33] was over 100 µM. For the same compound, the TGI [33] was 82.2 µM, the GI50 [34] was 3.4 µM and the LC50 (concentration killing 50% of cells) [34] was over 100 µM. It also gave a GI50 [35] of 2.3 µM, an LC50 [35] of over 100 µM and a TGI [35] of 84.3 µM.
